Source: ChEMBL document CHEMBL1146735, “Synthesis and biological activity of macrocyclic taxane analogues” (Bioorg Med Chem Lett, 2004)

Columns and labels:
Homo sapiens = species on record: Homo sapiens; test: Compound was evaluated for the inhibition of tubulin polymerization; assay type: functional
Procedure, shortened: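 Tubulin polymerization followed by optical density. The value is the compound concentration giving a change of 0.01 OD/h, divided by the corresponding concentration of paclitaxel.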

[1] = Compound was evaluated for the ratio of IC50 of A2780/tub cell line to that of IC50 of A2780 cell line; assay type: functional
Procedure, shortened: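 Resistance ratio: IC50 in the A2780/tub line divided by the IC50 in parental A2780.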

HCT-116 = test: In vitro cytotoxicity against the paclitaxel sensitive human colon carcinoma cell line HCT116; assay type: functional, cell-based
Procedure, shortened: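 HCT116 cells exposed to compound for 72 h. Viability read by MTS assay and IC50 derived from it.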

[2] = Compound was evaluated for the ratio of HCT/mdr cell line to that of IC50 of HCT116 cell line; assay type: functional, HCT-116
Procedure, shortened: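 Resistance ratio: IC50 in the HCT116/mdr line divided by the IC50 in parental HCT116.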

A2780 = test: In vitro cytotoxicity against the paclitaxel sensitive […]; assay type: functional, cell-based; conditions: Homo sapiens
[3] = Compound was evaluated for the median survival time of compound treated mice to that of median survival time of the control mice at a dose of 200 mg/kg/injection; assay type: functional
Procedure, shortened: (§1)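 Balb/c × DBA/2 F1 hybrid mice implanted intraperitoneally with a 2% (w/v) brei of M109 lung carcinoma. Treatment was by intraperitoneal injection on days 5 and 8 post-implant. Survival was followed daily to about 75–90 days, with an untreated control group in each experiment. %T/C = median survival of treated mice / median survival of controls × 100.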

[4] = Compound was evaluated for the median survival time of compound treated mice to that of median survival time of the control mice at a dose of 120 mg/kg/injection
[5] = Compound was evaluated for the median survival time of compound treated mice to that of median survival time of the control mice at a dose of 100 mg/kg/injection; assay type: functional; procedure, shortened: as §1

SMILES	Tubulin (Homo sapiens)	R/S ratio [1]	IC50 (HCT-116)	R/S ratio [2]	IC50 (A2780)	T/C [3]	T/C [4]	T/C [5]
CC(=O)O[C@H]1[C@@H]2CO[C@@H]2[C@@H]2OCOCCOC(=O)O[C@H]3C(=O)[C@@]2(C)[C@@H]1[C@H](OC(=O)c1ccccc1)[C@]1(O)C[C@H](OC(=O)[C@H](O)[C@@H](NC(=O)c2ccccc2)c2ccccc2)C(C)=C3C1(C)C	0.73	32	1.9 nM	31	2.1 nM	–	–	–
CC(=O)O[C@H]1[C@@H]2CO[C@@H]2[C@@H]2OCOCCOCO[C@H]3C(=O)[C@@]2(C)[C@@H]1[C@H](OC(=O)c1ccccc1)[C@]1(O)C[C@H](OC(=O)[C@H](O)[C@@H](NC(=O)c2ccccc2)c2ccccc2)C(C)=C3C1(C)C	1.49	15	3 nM	10	2.6 nM	174%	–	–
CC(=O)O[C@H]1[C@@H]2CO[C@@H]2[C@@H]2OCOCC(C)(C)COCO[C@H]3C(=O)[C@@]2(C)[C@@H]1[C@H](OC(=O)c1ccccc1)[C@]1(O)C[C@H](OC(=O)[C@H](O)[C@@H](NC(=O)c2ccccc2)c2ccccc2)C(C)=C3C1(C)C	2.87	23	17.2 nM	11	18 nM	–	118%	–
CC(=O)O[C@H]1[C@@H]2CO[C@@H]2[C@@H]2OCOCCOCO[C@H]3C(=O)[C@@]2(C)[C@@H]1[C@H](OC(=O)c1ccccc1)[C@]1(O)C[C@H](OC(=O)[C@H](O)[C@@H](NC(=O)OC(C)(C)C)c2ccccc2)C(C)=C3C1(C)C	0.67	6	0.8 nM	12	18.5 nM	–	–	190%
